Measured values published in ChEMBL document CHEMBL3351346, “Design, synthesis, structure-function relationship, bioconversion, and pharmacokinetic evaluation of ertapenem prodrugs” (J Med Chem, 2014).

Key:
[1] = Stability in pH 2.0 simulated gastric fluid assessed as compound degradation to beta-lactam ring open products at 1 uM after 60 mins by LC-MS/MS method; format: ADME; conditions: read-out: Drug degradation
In short: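 Incubation was in simulated gastric fluid (SGF, pH 2.0) for 60 min, with loss to the β-lactam ring-opened product measured by LC-MS/MS.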

[2] = Stability in pH 7.4 phosphate buffer assessed as compound remaining at 50 uM after 3 hrs by LC-MS/MS method; format: physicochemical; conditions: read-out: Stability
[3] = test system: Rattus norvegicus; test: Oral bioavailability in fasted Sprague-Dawley rat assessed as ertapenem level at 10 mg/kg dosed through intraduodenal route by LC-MS/MS method; format: ADME, organism-based; conditions: in vivo
In short: (§1)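 After intraduodenal dosing, plasma over 8 h was analysed by LC-MS/MS. Bioavailability was calculated as dose-normalized AUC of ertapenem formed from the prodrug divided by dose-normalized AUC of ertapenem dosed iv. Vehicle was 30% Captisol or 0.5% methylcellulose.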

[4] = test system: Rattus norvegicus; test: AUC (0 to 8 hrs) in fasted Sprague-Dawley rat assessed as ertapenem level at 10 mg/kg dosed through intraduodenal route by LC-MS/MS method; format: ADME, organism-based, Plasma; set-up: time < 8 hr, dose 10 mg/kg, route intraduodenal; conditions: in vivo, other
In short: (§2)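 Prodrugs were given intraduodenally to bypass stomach acid. Plasma was sampled at intervals over 8 h, and parent prodrug, the two monoester metabolites and ertapenem were quantified by LC-MS/MS. The lower limit of quantitation was 5 nM. AUC(0–8) was used, and it differed from AUC(0–∞) by ±20%. Vehicles were 30% Captisol or 0.5% methylcellulose, as solution or suspension depending on compound.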

[5] = Stability in pH 6.5 simulated gastrointestinal fluid assessed as compound remaining at 50 uM after 3 hrs by LC-MS/MS method; format: ADME; conditions: read-out: Stability
In short: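 Compounds at 50 μM were incubated in fasted-state simulated intestinal fluid (FaSSIF, pH 6.5) for over 3 h. Percent remaining was determined by LC-MS/MS.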

[6] = Stability in human plasma assessed as compound remaining at 50 uM at 37 degC after 60 mins by LC-MS/MS method; format: ADME, cell-free; conditions: read-out: Stability
In short: (§3)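 Prodrugs were incubated in rat or human plasma for 60 min. Disappearance of prodrug and concomitant appearance of ertapenem were followed by LC-MS/MS, and in selected cases monoesters from partial hydrolysis were also monitored. Ertapenem itself was incubated the same way as a control.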

[7] = test system: Rattus norvegicus; test: (§4) AUC (0 to 8 hrs) in fasted Sprague-Dawley rat at 10 mg/kg dosed through intraduodenal route by LC-MS/MS method; format: ADME, organism-based, Plasma; set-up: time < 8 hr, dose 10 mg/kg, route intraduodenal; conditions: in vivo, other, 8 h, BLD = below limit of detection; in short: as §2
[8] = test system: Rattus norvegicus; test: Oral bioavailability in fasted Sprague-Dawley rat assessed as ertapenem and monoetser metabolites level at 10 mg/kg dosed through intraduodenal route by LC-MS/MS method; format: ADME, organism-based; conditions: in vivo
In short: (§5)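 Total absorption followed intraduodenal dosing with LC-MS/MS of plasma over 8 h. It was calculated as the combined dose-normalized AUC of circulating parent prodrug, ertapenem and two monoesters, divided by dose-normalized AUC of ertapenem given iv. Vehicle was 30% Captisol or 0.5% methylcellulose.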

[9] = Stability in rat plasma assessed as compound remaining at 50 uM at 37 degC after 60 mins by LC-MS/MS method; format: ADME, cell-free; conditions: read-out: Stability; in short: as §3
[10] = test system: Canis familiaris; test: AUC (0 to 8 hrs) in fasted Beagle dog assessed as ertapenem level at 10 mg/kg dosed through intraduodenal route by LC-MS/MS method; format: ADME, organism-based, Canis lupus familiaris, Plasma; set-up: time < 8 hr, dose 10 mg/kg, route intraduodenal; conditions: in vivo, other; in short: as §2
[11] = test system: Canis familiaris; test: Oral bioavailability in fasted Beagle dog assessed as ertapenem level at 10 mg/kg dosed through intraduodenal route by LC-MS/MS method; format: ADME, organism-based, Canis lupus familiaris; conditions: in vivo; in short: as §1
[12] = test system: Canis familiaris; test: Oral bioavailability in fasted Beagle dog assessed as assessed as ertapenem and monoetser metabolites level at 10 mg/kg dosed through intraduodenal route by LC-MS/MS method; format: ADME, organism-based, Canis lupus familiaris; conditions: in vivo; in short: as §5
[13] = test system: Canis familiaris; test: (§6) AUC (0 to 8 hrs) in fasted Beagle dog at 10 mg/kg dosed through intraduodenal route by LC-MS/MS method; format: ADME, organism-based, Canis lupus familiaris, Plasma; set-up: time < 8 hr, dose 10 mg/kg, route intraduodenal; conditions: in vivo, other, 8 h, BLD = below limit of detection; in short: as §2
[14] = test system: Canis familiaris; test: AUC (0 to 8 hrs) in fasted Beagle dog assessed as 8-OH, benzoate ester level at 6.18 mg/kg dosed through intraduodenal route by LC-MS/MS method; format: ADME, organism-based, Canis lupus familiaris, Plasma; set-up: time < 8 hr, dose 6.18 mg/kg, route intraduodenal; conditions: in vivo, other; in short: as §2
[15] = AUC (0 to 8 hrs) in fasted Beagle dog at 6.18 mg/kg dosed through intraduodenal route by LC-MS/MS method; format: ADME, organism-based, Canis lupus familiaris; set-up: time < 8 hr, dose 6.18 mg/kg, route intraduodenal; conditions: plasma; in short: as §2
[16] = test system: Canis familiaris; test: Oral bioavailability in fasted Beagle dog assessed as assessed as ertapenem and monoetser metabolites level at 6.18 mg/kg dosed through intraduodenal route by LC-MS/MS method; format: ADME, organism-based, Canis lupus familiaris; conditions: in vivo; in short: as §5
[17] = test system: Canis familiaris; test: AUC (0 to 8 hrs) in fasted Beagle dog assessed as 8-OH, C-3 ester level at 6.18 mg/kg dosed through intraduodenal route by LC-MS/MS method; format: ADME, organism-based, Canis lupus familiaris, Plasma; set-up: time < 8 hr, dose 6.18 mg/kg, route intraduodenal; conditions: in vivo, other; in short: as §2
[18] = test system: Canis familiaris; test: Oral bioavailability in fasted Beagle dog assessed as ertapenem level at 6.18 mg/kg dosed through intraduodenal route by LC-MS/MS method; format: ADME, organism-based, Canis lupus familiaris; conditions: in vivo; in short: as §1
[19] = test system: Canis familiaris; test: AUC (0 to 8 hrs) in fasted Beagle dog assessed as ertapenem level at 6.18 mg/kg dosed through intraduodenal route by LC-MS/MS method; format: ADME, organism-based, Canis lupus familiaris, Plasma; set-up: time < 8 hr, dose 6.18 mg/kg, route intraduodenal; conditions: in vivo, other; in short: as §2
[20] = Oral drug absorption in fasted Beagle dog at 6.18 mg/kg dosed through intraduodenal route by LC-MS/MS method; format: ADME, organism-based, Canis lupus familiaris; set-up: dose 6.18 mg/kg, route intraduodenal; conditions: in vivo; in short: as §5
[21] = as §4; format: ADME, organism-based, Plasma; set-up: time < 8 hr, dose 10 mg/kg, route intraduodenal; conditions: Sprague-Dawley, plasma; in short: as §2
[22] = test system: Canis familiaris; test: AUC (0 to 8 hrs) in fasted Beagle dog assessed as 8-OH, benzoate ester level at 10 mg/kg dosed through intraduodenal route by LC-MS/MS method; format: ADME, organism-based, Canis lupus familiaris, Plasma; set-up: time < 8 hr, dose 10 mg/kg, route intraduodenal; conditions: in vivo, other; in short: as §2
[23] = test system: Canis familiaris; test: AUC (0 to 8 hrs) in fasted Beagle dog assessed as 8-OH, C-3 ester level at 10 mg/kg dosed through intraduodenal route by LC-MS/MS method; format: ADME, organism-based, Canis lupus familiaris, Plasma; set-up: time < 8 hr, dose 10 mg/kg, route intraduodenal; conditions: in vivo, other; in short: as §2
[24] = as §6; format: ADME, organism-based, Canis lupus familiaris, Plasma; set-up: time < 8 hr, dose 10 mg/kg, route intraduodenal; conditions: Beagle, plasma; in short: as §2
[25] = Oral drug absorption in fasted Beagle dog at 10 mg/kg dosed through intraduodenal route by LC-MS/MS method; format: ADME, organism-based, Canis lupus familiaris; set-up: dose 10 mg/kg, route intraduodenal; conditions: in vivo; in short: as §5

Row | SMILES | degraded at 1 h, 1 µM [1] | remaining at 3 h, 50 µM [2] | F [3] | AUC [4] | remaining at 3 h, 50 µM [5] | remaining at 1 h, 50 µM [6] | AUC [7] | F [8] | remaining at 1 h, 50 µM [9] | AUC [10] | F [11] | F [12] | AUC(0-t) at 8 h [24] | further results
1 | CC(C)c1oc(=O)oc1COC(=O)C1=C(S[C@@H]2CN[C@H](C(=O)Nc3cccc(C(=O)OCc4oc(=O)oc4C(C)C)c3)C2)[C@H](C)[C@@H]2[C@@H]([C@@H](C)O)C(=O)N12 | > 25% | > 95% | 0.9% | 0.4 µM·h | > 95% | 8% | BLD | 0.9% | 6% |  |  |  |  | 
2 | C[C@@H](O)[C@H]1C(=O)N2C(C(=O)OCc3oc(=O)oc3C(C)(C)C)=C(S[C@@H]3CN[C@H](C(=O)Nc4cccc(C(=O)OCc5oc(=O)oc5C(C)(C)C)c4)C3)[C@H](C)[C@H]12 | > 25% | > 95% | 0.3% | 0.2 µM·h | > 95% | 10% | BLD | 0.3% | 0% | 0.2 µM·h | 0.4% | 0.4% |  | AUC [13]: BLD
3 | CC(C)OC(=O)C1=C(S[C@@H]2CN[C@H](C(=O)Nc3cccc(C(=O)OC(C)C)c3)C2)[C@H](C)[C@@H]2[C@@H]([C@@H](C)O)C(=O)N12 | > 25% | > 95% | < 0.1% | < 0.1 µM·h | > 95% | 16% |  | 0.1% | 0% |  |  |  |  | AUC [14]: 0.3 µM·h; AUC(0-t) at 8 h [15]: 1.6 µM·h; F [16]: 5.1%; AUC [17]: 0.2 µM·h; F [18]: 0.5%; AUC [19]: 0.2 µM·h; Fa [20]: 5.1%; AUC(0-t) at 8 h [21]: 0.09 µM·h
4 | C[C@@H](O)[C@H]1C(=O)N2C(C(=O)OCC(F)(F)F)=C(S[C@@H]3CN[C@H](C(=O)Nc4cccc(C(=O)OCC(F)(F)F)c4)C3)[C@H](C)[C@H]12 | > 25% | > 95% | 3% | 1.7 µM·h | > 95% | 6% | BLD | 3% | 3% | 6.7 µM·h | 10.2% | 12% | 0.2 µM·h | AUC [22]: 0.2 µM·h; AUC [23]: 0.8 µM·h
5 | CC(C)CCC[C@@H](C)[C@H]1CC[C@H]2[C@@H]3CC=C4C[C@@H](OC(=O)COC(=O)c5cccc(NC(=O)[C@@H]6C[C@H](SC7=C(C(=O)OCC(F)(F)F)N8C(=O)[C@H]([C@@H](C)O)[C@H]8[C@H]7C)CN6)c5)CC[C@]4(C)[C@H]3CC[C@]12C | > 25% | > 95% |  |  | > 95% | 92% |  |  | 97% |  |  | 0.1% | < 0.1 µM·h | AUC ([10]; BLD = below limit of detection): BLD; F ([11]; BLD = below limit of detection): BLD; Fa [25]: < 0.1%; AUC ([23]; BLD = below limit of detection): BLD
